# Rad51 HR inh: Rad51 (human) homologous recombination inhibition; Q06609; hRad51 DNA strand exchange, fluorescence dequenching; inhibition, % at 10 µM; hit rate 0.085% among 200,000; AID 1385;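 active = inhibition above 40% at the single screening dose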
#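 material = hRad51 filaments on single-stranded DNA | reagent = Donor/quencher-labelled 47-bp dsDNA substrate | compound = 10 µM final, single point | schedule = strand-exchange reaction 15 min at room temperature | measured by = fluorescein emission 520 nm, excitation 485 nm | read-out basis = % inhibition versus plate control and blank means | benchmarks = plate controls and plate blanks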
# ABCB1 inh: human ABCB1 inhibition, ABCG2 as counter-screen | P08183 | CCRF-Adr cells, JC-1 efflux, flow cytometry | inhibition, % at 6.6 µM | hit rate 0.067% among 190,000 | AID 1326; in the data active = inhibition above about 40%;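 note: higher value means more JC-1 retained so stronger ABCB1 efflux block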
# HMGR II inh: E. faecalis class II HMG-CoA reductase inhibition; purified E. faecalis HMGR, NADPH absorbance 340 nm kinetic; inhibition, % at 10 µM; hit rate 0.41% among 190,000;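 active = inhibition above a set limit, the median over all tested compounds plus 3 SD, cut at about 9.5% in these data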;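 note: enzyme runs in reverse so mevalonate oxidation gives rising NADPH absorbance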
# ABCG2 inh: inhibitors of human ABCG2 transporter, ABCB1 counter-screen | Q9UNQ0 | IgMXP3 cells, JC-1 efflux, flow cytometry | inhibition, % at 6.6 µM | hit rate 0.1% among 190,000;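 active = inhibition above 80%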
#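 Times: 10 min at 25 °C | Test system: Two drug-resistant human cell lines, ABCG2 and ABCB1 | Quantity: 3 million cells/mL final, two lines in 1:1 ratio | Signal: Flow cytometry, 530 nm JC-1 signal | Dosing: Compound at 6.6 µM | Controls: Nicardipine and DMSO wells | Reagent: JC-1 as fluorescent efflux pump substrate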
# PERK inhibitor: inhibitors of human PERK kinase. CHO PERK-DD fusion, SEAP luminescence translation reporter. Q9NZJ5. inhibition, % at 5.6 µM. hit rate 0.17% among 220,000. AID 1416;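 active = inhibition above the mean inhibition of all tested compounds plus 3 SD, set separately per screening campaign, cut at about 2.9% in these data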;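 note: PERK kinase domain activated by AP20187 dimerizer at 100 nM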
# Furin inhibitor: blocks human furin protease activity. P09958. hit rate 0.061% among 220,000. AID 463115. purified furin, fluorogenic substrate cleavage. inhibition, % at 20 µM or 30 µM; in the data active = inhibition above about 25%
# A number is an active result; . = inactive; / = not tested or not shown. Only some compounds are listed: those with a hit (about 0.77% of all), similar ones and a draw of the others.
SMILES,Rad51 HR inh,ABCB1 inh,HMGR II inh,ABCG2 inh,PERK inhibitor,Furin inhibitor
CCOC(=O)c1cc(-c2ccc(F)cc2)n(CCC(=O)NC2CCN(Cc3ccccc3)CC2)c1C,.,.,.,.,.,.
C/C(CCN1CCCCc2nc(C)c(C)cc21)=N\O[C@H](C)c1cn([C@H](CO)Cc2ccccc2)nn1,/,.,12,.,.,.
CC(C)N(C(=O)/C=C/c1cccc([N+](=O)[O-])c1)C(C)C,.,.,.,.,3.6,.
O=C(NC(NC(=S)Nc1ccccc1C(=O)O)C(Cl)(Cl)Cl)c1ccccc1 (stereo not given),.,.,17,.,.,.
CCN1/C(=C/C(C)=C/c2sc3ccccc3[n+]2CC)Sc2ccccc21,81,.,.,.,.,.
Cc1cc(C)cc(N(C(=O)c2csnn2)C(C(=O)NC(C)(C)C)c2cccnc2)c1 (stereo not given),.,.,.,.,.,.
c1ccc(CSc2ccc(-c3cccs3)nn2)nc1,.,.,12.4,.,.,.
O=C1CN=C(Nc2ccccc2Cl)N1c1ccccc1,.,.,.,.,.,.
COc1ccc(C(=O)N/N=C/c2ccccn2)cc1OC,.,.,.,.,.,.
O=C(NCc1ccc2c(c1)OCO2)c1nnc(Cc2ccc(Cl)cc2)o1,/,.,.,.,.,.
O=C(NC(=S)Nc1ccc2oc(=O)ccc2c1)c1ccccc1F,.,/,/,/,3.7,.
N#CC(c1ccc(Cl)cc1)(c1ncc(C(F)(F)F)cc1Cl)N1CCOCC1 (stereo not given),/,.,.,.,.,.
CCN(CC)CCNC(=O)c1cccc(NC(=O)C(=O)c2cc(Br)ccc2NC(C)=O)c1,.,.,.,.,.,.
COc1ccc(NC(=S)N(CCN2CCOCC2)Cc2ccccc2F)cc1,.,.,11.9,.,.,.
CCC1(C)N(O)C(C)(C)C(c2ccc(F)cc2)=[N+]1[O-] (stereo not given),.,.,.,.,.,.
Cc1cc(C)c(N=Cc2c(O)n(-c3nccs3)c(=O)c3ccccc23)c(C)c1,.,.,.,.,.,.
Cc1ccc(/C=c2/sc3nnc(-c4ccccc4Cl)n3c2=O)o1,.,.,.,.,.,.
O=C(Cc1csc(-c2ccccc2)n1)NCc1cccs1,.,.,11.2,.,.,.
COc1cccc(N2CC(=O)N(c3cccc(OC)c3)CC2=O)c1,.,.,9.7,.,.,.
C#CCNC(=O)C1=C[C@H](C(C)(C)C)C[C@H](OCCCCO)O1,.,/,/,/,/,/
Cc1c(N=Cc2nc3ccccc3n2C)c(=O)n(-c2ccccc2)n1C,.,.,.,89.7,.,.
COc1cc(/C=N/NC(=O)c2ccc(-c3ccccc3)cc2)cc(OC)c1OC,.,.,12.5,.,.,.
Cc1ccc(S(=O)(=O)/N=C2/C=C(Sc3ncn[nH]3)C(=O)c3ccccc32)c(C)c1,.,.,13.2,.,.,.
CS(=O)(=O)N1CCCC(C(=O)NCc2ccco2)C1 (stereo not given),.,.,.,.,.,.
O=C(c1ccco1)N1CCN(c2nnc(-c3ccccc3)c3ccccc23)CC1,.,.,.,.,.,.
SMILES,Rad51 HR inh,ABCB1 inh,HMGR II inh,ABCG2 inh,PERK inhibitor,Furin inhibitor
COc1cc(CNCCSc2nnnn2C)cc(Br)c1OCc1ccc(F)cc1,.,.,.,.,.,.
CCc1ccc(NC(=S)Nc2ccc3[nH]c(=O)[nH]c3c2)cc1,/,/,/,/,3.0,.
CC(C)c1ccccc1NC(=S)N1CCN(Cc2ccc3c(c2)OCO3)CC1,48,.,.,.,.,.
O=C1CC(C(=O)Nc2cccc(Cl)c2)n2ncnc2N1 (stereo not given),.,.,12,.,.,.
Cc1ccc(C)c(N2C(=O)CN=C2Nc2ccccc2Cl)c1,.,.,.,.,.,25.2
Cc1ccccc1-n1nc(C(=O)O)cc1-c1ccccc1,.,.,.,.,3.1,.
O=C(CSc1nnc(COc2cccc3cccnc23)o1)N1CCCC1,.,.,12,.,.,.
CCCCc1nc2ccccc2[nH]1,.,.,.,.,.,.
COc1ccc(N=C2S/C(=C\c3ccc(OCC(=O)O)cc3)C(=O)N2CCc2c[nH]c3ccccc23)cc1,.,.,10.4,.,.,.
CN(C[C@@H](Cc1cccc2ccccc12)N(C[C@H](Cc1ccccc1)N(CCc1ccccc1)N=O)N=O)N=O,.,.,12.4,.,.,.

# From PubChem
